Screening data from PubChem BioAssay.
H9c2 protect – protects H9c2 cardiomyocytes from peroxide injury | H2O2 injury protection, ATPLite, 2 h | protection from H2O2 cell death, % at 20 µM | 360,000 tested, 0.63% active | AID 588492;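 active = compounds giving at least 50% protection of heart cells from peroxide-induced death in the single-dose screen, raw or plate-pattern-corrected value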;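 note: 0% = DMSO wells with peroxide and 100% = DMSO wells without peroxide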
hiPSC survival – enhancers of human iPSC single-cell survival; hiPSC single-cell survival, ATPlite luminescence; 100% = ROCK inhibitor wells, 0% = DMSO; survival enhancement, % at 20 µM; 360,000 tested, 0.044% active; in the data active = survival enhancement above about 18%;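 note: cells exposed to compounds for 16 hours before the ATP read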
UPR XBP1 act – activators of adaptive arm of unfolded protein response (XBP1). 330,000 tested, 0.33% active. CHO-XBP1 luciferase reporter, IRE1-XBP1 UPR activation, luminescence; percent of tunicamycin response, DMSO as zero. activation, % at 20 µM;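 active = versus positive control, 20 µM dose yields 30% or more activation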;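 note: 100% = tunicamycin at 10 µg/mL and 0% = DMSO only wells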
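assay system = CHO-XBP1 luciferase reporter cells | amount = 1000 cells/well | buffer or medium = F12 plus 10% FBS | compound dosing = single point, 20 µM final compound, 1% DMSO | incubation = 16-18 h cell attachment at 37 °C, then 6 h compound exposure | detection = Steady-Glo luminescence read | controls = tunicamycin 10 µg/mL and vehicle-only wells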
CHOP inhibitor – CHOP inhibition in unfolded protein response; CHO-K1 CHOP-promoter luciferase, tunicamycin-induced, 15-18 h; inhibition, % at 10 µM; 220,000 tested, 3.8% active;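 active = compounds that reduced the stress-induced luciferase reporter signal by more than about 70% of percent inhibition, limit read from the data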;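 note: 0% = tunicamycin plus vehicle and 100% = wells without tunicamycin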
UPR CHOP act – apoptotic UPR (CHOP) activation. CHO-CHOP luciferase reporter, luminescence; percent of tunicamycin response over DMSO baseline. AID 449763. 330,000 tested, 0.34% active. activation, % at 10 µM;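 active = at 10 µM dose, activation of 40% or more, normalized to positive control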;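 note: 100% = tunicamycin at 10 µg/mL and 0% = DMSO alone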
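measured by = luciferase luminescence | assay system = CHO-CHOP cells, stable luciferase reporter of PERK-eIF2a-CHOP signalling | amount = 500 reporter cells seeded per well | timing = 6 h compound exposure at 37 °C after overnight seeding | controls = positive tunicamycin 10 µg/mL, negative DMSO alone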
* marks the source's active call; other numbers are inactive results; / = not tested or not shown. This is one part of a sample in which hits are shown more often than they occur.

SMILES	H9c2 protect	hiPSC survival	UPR XBP1 act	CHOP inhibitor	UPR CHOP act
CCOC(=O)C1=C(C)NC(=O)C(C#N)C1c1ccco1 (stereo not given)	22	3	-1	70*	-1
COc1cc(/C=N/O)ccc1OCc1ccc(Cl)cc1	/	/	-2	39	2
O=C(CCC(=O)Nc1ccc(F)cc1)N/N=C/c1cccc(Br)c1	-4	0	-8	/	3
CCOC(=O)Cn1c(=NC(=O)c2cc(-c3cccs3)nc3ccccc23)sc2cc(S(N)(=O)=O)ccc21	75*	1	2	27	5
CCCCOc1ccc(S(=O)(=O)NC(=O)C2(C)CCN2C(=O)CCc2ccccc2)cc1 (stereo not given)	-4	1	/	/	/
CC(OC(=O)c1ccc2c(=O)n3c(nc2c1)CCC3)C(=O)Nc1ccc(C(N)=O)cc1 (stereo not given)	-4	26*	-4	/	1
Cc1cccc(C(O)c2ncc(-c3ccc(Cl)cc3)[nH]2)c1C (stereo not given)	-19	1	/	/	/
O=c1[nH]c(CN2CCN(Cc3ccccc3)CC2)nc2scc(-c3ccccc3)c12	8	0	-2	27	-1
CN(C)S(=O)(=O)c1cccc(NC(=O)COC(=O)c2ccc([N+](=O)[O-])o2)c1	102*	0	-1	32	1
C[C@H]1CN([C@@H](C)CO)S(=O)(=O)c2ccc(Br)cc2O[C@H]1CN(C)C(=O)CCN1CCCCC1	8	0	/	/	/
CC(C)NC(=O)C1(C)CCN1C(=O)c1ccccc1Oc1ccccc1 (stereo not given)	-4	1	/	/	/
CCCCn1c(=O)[nH]c(=O)c2c1nc(-c1ccc(-c3ccc(F)cc3)o1)n2C	/	/	-2	13	1
COc1ccc(N2C(=O)CSC23CCC(C(C)(C)C)CC3)cc1 (stereo not given)	-9	4	4	79*	2
CC(C)COP(=O)(OCC(C)C)C(Nc1ccccc1)c1ccc2c(c1)OCO2 (stereo not given)	67*	0	-4	76*	0
Cc1ccc(NC(=O)Nc2nc(-c3ccc(C)s3)cs2)cc1	-14	-6	5	86*	3
CC1CCc2c(sc(NC(=O)CSc3ncn[nH]3)c2C#N)C1 (stereo not given)	-9	0	-9	85*	-8
CC1(C(=O)NS(=O)(=O)c2ccc(F)cc2F)CCN1C(=O)C1(c2ccc(Cl)cc2)CC1 (stereo not given)	-1	2	/	/	/
COc1ccc2c(c1OC)C(=O)N1c3ccccc3C(=O)N(c3ccccc3)C21 (stereo not given)	54*	0	-1	39	2
Clc1ccc(OCc2nn3c(C4CCCCC4)nnc3s2)c(Cl)c1	-8	-2	2	87*	-1
CCN(CC)C(=O)CSC(Nc1ccc(F)cc1)=C(C#N)C#N	-3	-1	1	14	3
CCCC(=O)NC(c1ccc(OC)cc1)c1ccc2cccnc2c1O (stereo not given)	32	0	4	82*	3
CC(C)(C)OC(=O)N[C@@H](Cc1ccccc1)c1nnc(SCC(=O)c2ccc(Cl)cc2)o1	-11	-2	2	86*	1
Cc1cc(C)c2c(CC(=O)Nc3nccs3)coc2c1	-10	0	4	82*	-2
COc1ccc(/C=N\NC(=O)c2c(C)nc3ccc(Br)cn23)cc1	60*	-2	10	-46	-1
Cc1ccc(-n2nnnc2C(Cl)(Cl)c2nnnn2-c2ccc(C)cc2)cc1	-23	-2	-4	80*	5
SMILES	H9c2 protect	hiPSC survival	UPR XBP1 act	CHOP inhibitor	UPR CHOP act
OC(c1ccc(Cl)c(F)c1)c1ncc(-c2cccc3ccccc23)[nH]1 (stereo not given)	-10	1	/	/	/
COC(=O)C1CC2=C(CCC2=O)N(c2ccccc2)C1=O (stereo not given)	14	1	/	/	/
COc1ccc(NS(=O)(=O)c2ccc(C)c(C(=O)NCc3ccccc3CN3CCCC3)c2)cc1	0	-2	/	/	/
COc1cc(Cl)ccc1OC1(C)CCN(Cc2ccc3ccccc3c2)C1 (stereo not given)	-15	-1	/	/	/
N#C/C(=C\c1ccc(O)c(O)c1)C(=O)NCCCc1ccccc1	89*	-1	5	-3	151*
COc1ccccc1Cc1nc(-c2cccnc2)no1	-1	0	6	-12	2
CCOc1ccc2[nH]c(=O)c(CN(Cc3ccco3)C(CC)c3nnnn3Cc3ccccc3)cc2c1 (stereo not given)	86*	2	-1	21	17
CCOC(=O)C(C(=O)OCC)c1cc(Br)c2noc3c2c1C(=O)c1ccccc1-3	-37	1	-11	110*	-7
CC(C)Cc1cc(C(=O)Nc2cccnc2)no1	-18	-2	-1	43	0
Cc1onc(-c2ccccc2)c1C(=O)N1CCC(C)(C(=O)O)C1 (stereo not given)	4	4	/	/	/
COc1ccc(-n2nnnc2CNC(=O)C(=O)c2c[nH]c3ccccc23)cc1	-1	0	4	/	1
Cc1nc2ccccc2c(=O)n1N	1	8	3	51	1
CCN(CC)c1c(C)nc2ccc(C(=O)Nc3cc(-c4ccccc4)ccc3OC)cn12	2	-1	/	/	/
Oc1ccc2ccccc2c1/C=N/Nc1nnc(-c2ncc[nH]2)c2ccccc12	-4	-1	2	79*	-2
C[C@H](O)C#Cc1ccc2c(c1)O[C@@H](CN(C)Cc1ccc(-c3ccccc3)cc1)[C@H](C)CN([C@@H](C)CO)S2(=O)=O	18	-2	/	/	/
O=C1c2ccccc2C(=O)N1CCc1csc(-c2cccc(F)c2)n1	10	4	0	82*	1
O=C(COc1ccccc1[N+](=O)[O-])Nc1ccc(NC(=O)c2cc3ccccc3o2)cc1	2	0	13	70	0
O=C1NC[C@@H](CCCCN2C[C@H](Cc3ccc(O)cc3)N(CC3CCCCC3)C(=O)C2=O)N(CCc2ccccc2)C1=O	/	1	/	/	/
CCN(CC)C(=O)c1ccc(-c2nnc(Nc3ccc(C(=O)N(C)C)cc3)c3ccccc23)cc1	13	1	-6	/	3
O=C(CSCCNS(=O)(=O)c1ccccc1)Nc1ccccc1	-1	-1	-3	74*	0
COc1ccc(N2CCN(S(=O)(=O)c3ccc4c(c3)CCCC4)CC2)c([N+](=O)[O-])c1	-20	8	-4	71*	6
COc1ccc(/C=c2\sc3nc(-c4ccccc4)c(-c4ccccc4)n3c2=O)cc1OC	-3	-2	-3	-18	2
COc1ccc(CNC(=O)Cn2nc(C(F)(F)F)c(Br)c2C)cc1	-6	0	-4	/	1
Clc1nnc(N/N=C/c2ccccc2)c2ccccc12	-14	-2	2	75*	1
CCOc1cccc(C(=O)Nc2nnc(-c3ccco3)s2)c1	-14	0	-6	74*	-2
COc1cccc(Nc2ncccc2C(=O)Nc2ccccc2)c1	5	6	-2	85*	-1
Cc1ccccc1Cn1cc(NC(=O)c2nn(C)cc2Cl)cn1	3	-1	1	42	0
CCCCN(C(=O)COc1ccc(F)cc1)c1c(N)n(CC(C)C)c(=O)[nH]c1=O	1	0	/	/	/
